pKi: −log10 of the molar value.
Target: T1, Tetanus toxin (Clostridium tetani (strain Massachusetts / E88), UniProt P04958)
T1 sequence (P04958 whole entry): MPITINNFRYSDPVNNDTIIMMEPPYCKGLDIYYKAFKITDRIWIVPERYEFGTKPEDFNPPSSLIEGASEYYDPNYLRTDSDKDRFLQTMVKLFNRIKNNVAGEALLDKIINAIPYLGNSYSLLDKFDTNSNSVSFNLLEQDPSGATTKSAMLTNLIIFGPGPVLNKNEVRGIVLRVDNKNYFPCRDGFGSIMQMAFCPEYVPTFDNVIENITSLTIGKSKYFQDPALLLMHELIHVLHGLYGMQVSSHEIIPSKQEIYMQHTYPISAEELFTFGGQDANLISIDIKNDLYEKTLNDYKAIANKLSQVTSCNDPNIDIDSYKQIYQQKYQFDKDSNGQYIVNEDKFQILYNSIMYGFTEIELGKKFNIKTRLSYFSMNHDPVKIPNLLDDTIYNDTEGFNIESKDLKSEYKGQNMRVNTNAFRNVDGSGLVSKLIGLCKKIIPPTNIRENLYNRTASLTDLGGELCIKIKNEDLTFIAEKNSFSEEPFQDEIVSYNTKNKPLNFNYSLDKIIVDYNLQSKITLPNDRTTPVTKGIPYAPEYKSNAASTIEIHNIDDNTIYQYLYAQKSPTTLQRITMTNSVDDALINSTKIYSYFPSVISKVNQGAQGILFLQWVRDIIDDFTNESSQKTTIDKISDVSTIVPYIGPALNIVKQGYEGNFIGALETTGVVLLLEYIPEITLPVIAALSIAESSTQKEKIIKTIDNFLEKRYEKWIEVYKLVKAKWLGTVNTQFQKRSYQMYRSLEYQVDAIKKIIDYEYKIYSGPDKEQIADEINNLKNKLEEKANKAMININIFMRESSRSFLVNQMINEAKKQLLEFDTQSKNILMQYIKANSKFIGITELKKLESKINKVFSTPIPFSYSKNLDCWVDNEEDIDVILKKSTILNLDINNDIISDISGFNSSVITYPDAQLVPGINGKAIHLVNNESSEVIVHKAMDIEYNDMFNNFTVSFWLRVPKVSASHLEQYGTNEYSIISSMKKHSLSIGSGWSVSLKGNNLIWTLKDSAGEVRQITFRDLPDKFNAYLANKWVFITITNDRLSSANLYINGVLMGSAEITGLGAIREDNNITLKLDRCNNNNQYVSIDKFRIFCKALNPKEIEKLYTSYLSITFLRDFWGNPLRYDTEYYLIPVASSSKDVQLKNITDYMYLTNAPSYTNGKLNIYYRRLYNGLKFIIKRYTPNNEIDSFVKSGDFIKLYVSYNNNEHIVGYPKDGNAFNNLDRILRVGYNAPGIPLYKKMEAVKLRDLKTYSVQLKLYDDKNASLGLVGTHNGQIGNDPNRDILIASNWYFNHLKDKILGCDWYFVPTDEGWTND
Test: Inhibition of tetanus neurotoxin (TeNt)
Procedure, shortened: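 TeNt metallopeptidase activity on the fluorescent substrate [Pya⁸⁸]S39-88 (40, 50, 66, 100, 200 μM) in 20 mM Hepes pH 7.4, 100 mM NaCl, 0.1 mM DTT at 37 °C. Inhibitor absent or at 1, 10, 33, 100 μM. Rate read by RP-HPLC as the appearance of fluorescent product [Pya⁸⁸]S77-88. Lineweaver–Burk analysis; mean of three independent experiments in triplicate.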

SMILES | pKi
N[C@@H](CCS(N)(=O)=O)[C@@H](S)C(=O)N[C@@H](Cc1ccc(O)cc1)C(=O)N[C@@H](Cc1c[nH]cn1)C(=O)O | 5.30
N[C@@H](c1cccc(S(N)(=O)=O)c1)[C@H](S)C(=O)N[C@@H](Cc1ccc(O)cc1)C(=O)N[C@@H](Cc1c[nH]cn1)C(=O)NCc1ccccc1 | 5.02
N[C@H](c1cccc(S(N)(=O)=O)c1)[C@@H](S)C(=O)N[C@@H](Cc1ccc(O)cc1)C(=O)N[C@@H](Cc1c[nH]cn1)C(=O)NCc1ccccc1 | 5.22
N[C@H](c1cccc(S(N)(=O)=O)c1)[C@H](S)C(=O)N[C@@H](Cc1ccc(O)cc1)C(=O)N[C@@H](Cc1c[nH]cn1)C(=O)NCc1ccccc1 | 5.40
N[C@@H](CS)CCS(N)(=O)=O | 4.00
NC(=O)CC[C@@H](N)CS | 3.60
N[C@@H](c1cccc(S(N)(=O)=O)c1)[C@@H](S)C(=O)N[C@@H](Cc1ccc(O)cc1)C(=O)N[C@@H](Cc1c[nH]cn1)C(=O)NCc1ccccc1 | 5.52
C[C@@H](O)[C@H](NC(=O)[C@H](CCC(=O)O)NC(=O)[C@@H](Cc1ccccc1)NC(=O)C(S)[C@@H](N)CCC(=O)ON)C(=O)N[C@@H](CO)C(=O)O (mixture of isomers) | 4.10
NC(CS)c1cccc(S(N)(=O)=O)c1 (stereo not drawn) | 4.46
C[C@@H](O)[C@H](NC(=O)[C@H](CCC(=O)O)NC(=O)[C@@H](Cc1ccccc1)NC(=O)C(S)[C@@H](N)CCC(=O)ON)C(=O)O (mixture of isomers) | 4.00
N[C@@H](CCS(N)(=O)=O)[C@@H](S)C(=O)N[C@@H](Cc1ccc(O)cc1)C(=O)N[C@@H](Cc1cnc[nH]1)C(=O)NCc1ccccc1 | 5.41
N[C@@H](CCS(N)(=O)=O)[C@H](S)C(=O)N[C@@H](Cc1ccc(O)cc1)C(=O)N[C@@H](Cc1c[nH]cn1)C(=O)O | 4.82
N[C@@H](CCS(N)(=O)=O)[C@H](S)C(=O)N[C@@H](Cc1ccc(O)cc1)C(=O)N[C@@H](Cc1c[nH]cn1)C(=O)NCc1ccccc1 | 5.17

— ChEMBL document CHEMBL1132574, “Metallopeptidase inhibitors of tetanus toxin: A combinatorial approach” (J Med Chem, 1999)
